This passage reports pKa, Monocation species and Kb results from ChEMBL document CHEMBL1124468, “N-(fluoroethyl)(imidazolylphenyl)formamidines. The issue of the active species of mifentidine” (J Med Chem, 1989).

As a reminder, the pKa is the pH at which an ionisable group is half protonated. For orientation: Kb means the equilibrium dissociation constant of an antagonist, usually derived from a functional assay. High values mean lower antagonist affinity, low ones higher antagonist affinity.

Data set [1] can be described thus: Dissociation constant for formamidine ring. The data set is classed as physicochemical. The essentials: (§1)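 Macroscopic ionization constants (pKa) by potentiometric titration of compound dissolved in previously boiled distilled water with 2 mL methanol; titrated with 0.1 N KOH in 0.1-equivalent additions, pH read at equilibrium after each addition.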
Data set [2] in a line: Dissociation constant for imidazole ring. Format: physicochemical. The essentials: as §1
Data set [3] can be described thus: Percent of monocationic species at a pH of 6.5 was determined. The essentials: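 Monocationic percentage at pH 6.5 computed with the Henderson-Hasselbach equation from pKa values measured by potentiometric titration with 0.1 N KOH in water containing a little methanol.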
Data set [4] addresses Histamine H2 receptor (Cavia porcellus) (UniProt P47747). Nature of the data set: Antagonist activity against histamine H2 receptor was evaluated in guinea pig atria; value ranges from (3.6-16.1)x10E-9. Format: functional. In outline: (§2)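 Spontaneously beating atria from male Dunkin-Hartley guinea pigs (400–500 g) in oxygenated (O2/CO2 95:5) McEwen's solution, pH 6.5, 32 °C; rate recorded by instantaneous rate meter. Cumulative histamine up to maximal chronotropic response; antagonist equilibrated 60 min. K_B = [B]/(DR − 1), DR being histamine dose ratios at half-maximal response with and without several antagonist concentrations; multiple-regression evaluation.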

Data set [5] has the same target. Nature of the data set: Antagonist activity against histamine H2 receptor was evaluated in guinea pig atria; value ranges from (3.8-119)x10E-9. Format: functional. In outline: as §2
A short description of data set [6]: Dissociation constant for imidazole ring; ND means not determined because of product insolubility. Format: physicochemical. The essentials:
as §1

In data set [7] the target is Histamine H2 receptor (Cavia porcellus) (UniProt P47747). The data set is described as follows: Antagonist activity against histamine H2 receptor was evaluated in guinea pig atria; value ranges from (40.2-93.3) x10E-9. Format: functional. The essentials:
as §2

Histamine H2 receptor (Cavia porcellus), sequence (P47747 whole entry): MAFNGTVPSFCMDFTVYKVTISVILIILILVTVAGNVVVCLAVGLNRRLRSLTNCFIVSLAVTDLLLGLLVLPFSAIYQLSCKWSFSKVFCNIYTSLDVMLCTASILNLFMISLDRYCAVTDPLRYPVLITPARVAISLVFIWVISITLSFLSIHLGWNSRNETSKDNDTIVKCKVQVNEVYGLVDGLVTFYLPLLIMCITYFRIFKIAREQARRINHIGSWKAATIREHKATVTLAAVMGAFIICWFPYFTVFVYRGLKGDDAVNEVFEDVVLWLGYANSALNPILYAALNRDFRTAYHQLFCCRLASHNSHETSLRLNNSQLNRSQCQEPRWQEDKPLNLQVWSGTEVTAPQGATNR

On to `CC/N=C/Nc1ccc(-c2c[nH]cn2)cc1`, for which the figures for the pKa in data set [1] and in data set [2] were 8.65 and 5.57, respectively. This molecule also came in with a Monocation species in data set [3] of 88.78%.
Take `FC(F)(F)C/N=C/Nc1ccc(-c2c[nH]cn2)cc1`: the pKa was 6.14 in data set [1] and 4.45 in data set [2]. Besides, in data set [3], the Monocation species is given as 29.5%. Besides, the Kb in data set [4] came to 7.6 nM.
`FC(F)C/N=C/Nc1ccc(-c2c[nH]cn2)cc1`: the pKa in data set [1] came to 6.6; in data set [2], 4.54. The same molecule gave a Monocation species in data set [3] of 54.64%. In data set [5], this molecule yielded a Kb of 21 nM.
Take `N#C/N=C/Nc1ccc(-c2c[nH]cn2)cc1`: the pKa is below 1 in data set [1] and “Insoluble” in data set [6].
Take `FCC/N=C/Nc1ccc(-c2c[nH]cn2)cc1`: the pKa is 8.12 in data set [1] and 5.55 in data set [2]. The Monocation species in data set [3] is 87.56%. In data set [7], this molecule had a Kb of 61 nM.
